Results published in ChEMBL document CHEMBL4304771, “Design, synthesis and biological activity of N-(2-phenoxy)ethyl imidazo[1,2-a]pyridine-3-carboxamides as new antitubercular agents” (Eur J Med Chem, 2019).
≈ marks a conversion by molar mass, not a printed value.

What was measured:
[1] = tested on: Mycobacterium tuberculosis; assay: Antitubercular activity against Mycobacterium tuberculosis H37Rv ATCC 27294 assessed as parasite growth inhibition measured after 7 days incubation by microplate alamar blue assay; assay type: functional; details: H37Rv ATCC 27294, 168 h
Procedure, shortened: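 Strains grown to late log phase in 7H9 with 0.2% glycerol, 0.05% Tween 80 and 10% ADC. Cells washed, resuspended in PBS, filtered (8 µm) and frozen at -80 °C. Two-fold compound dilutions, 2 × 10⁵ CFU per well, 37 °C for 7 days. Tween 80 and Alamar blue then added for 16-24 h; fluorescence read at ex 530/em 590 nm. MIC = lowest concentration giving ≥90% fluorescence reduction versus mean of bacterium-only controls.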

[2] = Tmax in ICR mouse at 50 mg/kg, po administered as single dose measured for 24 hrs by HPLC analysis; assay type: ADME, organism-based; details: in vivo
Procedure, shortened: (§1)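 Female SPF ICR mice (18–22 g), fasted overnight, 3 per group, got a single oral 50 mg/kg dose as a suspension in 0.5% CMC. Jugular blood was drawn at 0.25, 0.5, 1, 2, 4, 6, 8 and 24 h, and serum was stored at −20 °C. Proteins were precipitated with acetonitrile, and extracts were dried, redissolved in acetonitrile and run by HPLC. Parameters came directly from the concentration–time data.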

[3] = AUC (0 to infinity) in ICR mouse at 50 mg/kg, po administered as single dose measured for 24 hrs by HPLC analysis; assay type: ADME, organism-based; set-up: dose 50 mg/kg, route oral, time infinity; details: in vivo; procedure, shortened: as §1
[4] = Cmax in ICR mouse at 50 mg/kg, po administered as single dose measured for 24 hrs by HPLC analysis; assay type: ADME, organism-based; set-up: dose 50 mg/kg, route oral; details: in vivo; procedure, shortened: as §1
[5] = Mean residence time in ICR mouse at 50 mg/kg, po administered as single dose measured for 24 hrs by HPLC analysis; assay type: ADME, organism-based; details: in vivo; procedure, shortened: as §1
[6] = Acute toxicity in ICR mouse assessed as animal survival at 500 mg/kg, po administered as single dose measured for 7 days; assay type: organism-based; details: in vivo
Procedure, shortened: (§2)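 Female ICR mice, 18-22 g, five per group, randomly assigned, fasted overnight. Single oral dose of 500 mg/kg suspended in 5% CMC; controls got 5% CMC alone (0.5 mL). Watched continuously for 4 h, then hourly to 24 h, then every 8 h for 7 days for deaths or changes. Read-out was survivors/total.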

[7] = Half-life in ICR mouse at 50 mg/kg, po administered as single dose measured for 24 hrs by HPLC analysis; assay type: ADME, organism-based; details: in vivo; procedure, shortened: as §1
[8] = Half-life in human hepatocytes; assay type: ADME, cell-based, Hepatocyte
[9] = Acute toxicity in ICR mouse assessed as decrease in animal survival at 500 mg/kg, po administered as single dose measured for 7 days; assay type: organism-based; details: in vivo, 168 h; procedure, shortened: as §2

`COc1ccc2nc(C)c(C(=O)NCCOc3ccc(N4CCN(C)CC4)cc3)n2c1` gave an MIC [1] of 0.5 µg/mL (≈ 1.18 µM).

`CCc1nc2ccc(F)cn2c1C(=O)NCCOc1ccc(Br)cc1` showed an MIC [1] of 0.202 µg/mL (≈ 0.497 µM).

With `Cc1nc2ccc(Br)cn2c1C(=O)NCCOc1ccc(Br)cc1` the MIC [1] was 0.358 µg/mL (≈ 0.79 µM).

Work on `O=C(NCCOc1ccc(Br)cc1)c1c(C2CC2)nc2cc(Cl)ccn12` yielded an MIC [1] of 32 µg/mL (≈ 73.6 µM).

`CCc1nc2ccc(Br)cn2c1C(=O)NCCOc1ccc(N2CCC(C(F)(F)F)CC2)cc1` gave a Tmax [2] of 45 min, an MIC [1] of 0.0625 µg/mL (≈ 0.116 µM) and an AUC(0-inf) [3] of 7120 ng·h/mL. It also gave a Cmax [4] of 5080 ng/mL, an MRT [5] of 113 min and a survival at 168 h [6] of 100%. It also gave a half-life [7] of 283 min.

In the case of `CCc1nc2cc(Cl)ccn2c1C(=O)NCCOc1ccc(Br)cc1`, the MIC [1] is reported as 6.35 µg/mL (≈ 15 µM).

In the case of `Cc1ccc2nc(C)c(C(=O)NCCOc3ccc(Br)cc3)n2c1`, the MIC [1] is reported as 0.031 to 0.125 µg/mL (≈ 0.0798 to 0.322 µM) and the half-life [8] is reported as 6.5 min.

Work on `Cc1nc2c(Cl)cccn2c1C(=O)NCCOc1ccc(Br)cc1` yielded an MIC [1] of 0.505 µg/mL (≈ 1.24 µM).

`CCc1nc2ccc(C)cn2c1C(=O)NCCOc1ccc(N2CCN(C)CC2)cc1` gave an MIC [1] of 4 µg/mL (≈ 9.49 µM).

For `Cc1ccn2c(C(=O)NCCOc3ccc(Br)cc3)c(C3CC3)nc2c1`, the MIC [1] was 5 µg/mL (≈ 12.1 µM).

`CCCc1nc2ccc(Cl)cn2c1C(=O)NCCOc1ccc(Cl)cc1` gave an MIC [1] of 0.631 µg/mL (≈ 1.61 µM).

With `Cc1nc2ccc(Cl)cn2c1C(=O)NCCOc1ccc(Br)cc1` the MIC [1] was 0.488 µg/mL (≈ 1.19 µM).

With `O=C(NCCOc1ccc(Br)cc1)c1c(C2CC2)nc2ccc(F)cn12` the MIC [1] was 0.928 µg/mL (≈ 2.22 µM).

With `CCc1nc2ccc(C)cn2c1C(=O)NCCOc1ccc(Br)cc1` the MIC [1] was 0.275 µg/mL (≈ 0.684 µM).

`CCCc1nc2ccc(C)cn2c1C(=O)NCCOc1ccc(Br)cc1` gave an MIC [1] of 0.415 µg/mL (≈ 0.997 µM).

`Cc1ccn2c(C(=O)NCCOc3ccc(Br)cc3)c(C)nc2c1` gave an MIC [1] of 0.463 µg/mL (≈ 1.19 µM).

`Cc1nc2ccc(F)cn2c1C(=O)NCCOc1ccc(Br)cc1` showed an MIC [1] of 1.21 µg/mL (≈ 3.08 µM).

Compound `CCc1nc2ccc(Br)cn2c1C(=O)NCCOc1ccc(N2CCN(C)CC2)cc1` has an MIC [1] of 1 µg/mL (≈ 2.06 µM).

For `COc1ccc(OCCNC(=O)c2c(C3CC3)nc3ccc(C)cn23)cc1`, the MIC [1] was 0.027 µg/mL (≈ 0.0739 µM) and the half-life [8] was 7.8 min.

Work on `CCc1nc2ccc(Cl)cn2c1C(=O)NCCOc1ccc(Cl)cc1` yielded an MIC [1] of 0.029 µg/mL (≈ 0.0767 µM) and a half-life [8] of 12.9 min.

For `CCc1nc2ccc(Cl)cn2c1C(=O)NCCOc1ccc(Br)cc1`, the MIC [1] was 0.023 µg/mL (≈ 0.0544 µM) and the half-life [8] was 35.2 min.

With `COc1ccc2nc(C)c(C(=O)NCCOc3ccc(N4CC5CCCCC5C4)cc3)n2c1` (configuration not stated) the Activity [9] was “Toxic” and the MIC [1] was 0.0625 µg/mL (≈ 0.139 µM).

Compound `CCCc1nc2ccc(F)cn2c1C(=O)NCCOc1ccc(Br)cc1` has an MIC [1] of 2.68 µg/mL (≈ 6.38 µM).

In the case of `COc1ccc2nc(C)c(C(=O)NCCOc3ccc(Br)cc3)n2c1`, the MIC [1] is reported as 0.028 µg/mL (≈ 0.0693 µM) and the half-life [8] is reported as 54.2 min.

Work on `NNC(=O)c1ccncc1` [ISONIAZID] yielded an MIC [1] of 0.049 µg/mL (≈ 0.357 µM).

In the case of `Cc1nc2cccc(Cl)n2c1C(=O)NCCOc1ccc(Br)cc1`, the MIC [1] is reported as 2.52 µg/mL (≈ 6.18 µM).

In the case of `O=c1nc(N2CCN(CC3CCCCC3)CC2)sc2c([N+](=O)[O-])cc(C(F)(F)F)cc12` [MACOZINONE], the MIC [1] is reported as 0.0625 µg/mL (≈ 0.137 µM).

With `O=C(NCCOc1ccc(Br)cc1)c1c(C2CC2)nc2ccc(Cl)cn12` the MIC [1] was 0.098 µg/mL (≈ 0.225 µM).

Compound `CCCc1nc2ccc(C)cn2c1C(=O)NCCOc1ccc(Cl)cc1` has an MIC [1] of 0.631 µg/mL (≈ 1.7 µM).

With `Cc1nc2c(C)cccn2c1C(=O)NCCOc1ccc(Br)cc1` the MIC [1] was 13.9 µg/mL (≈ 35.9 µM).

`CCc1nc2ccc(Cl)cn2c1C(=O)NCc1ccc(N2CCC(c3ccc(OC(F)(F)F)cc3)CC2)cc1` [TELACEBEC] gave an MIC [1] of 0.0625 µg/mL (≈ 0.112 µM).

Work on `O=C(NCCOc1ccc(Cl)cc1)c1c(C2CC2)nc2cc(Cl)ccn12` yielded an MIC [1] of 32 µg/mL (≈ 82 µM).

For `CCc1nc2c(Cl)cccn2c1C(=O)NCCOc1ccc(Br)cc1`, the MIC [1] was 17.5 µg/mL (≈ 41.4 µM).

Compound `CCc1nc2ccc(Cl)cn2c1C(=O)NCCOc1ccc(N2CCN(c3ccc(F)cc3)CC2)cc1` has a Tmax [2] of 80 min, an MIC [1] of 0.0625 µg/mL (≈ 0.12 µM) and an AUC(0-inf) [3] of 11100 ng·h/mL. The Cmax [4] was 3330 ng/mL, the MRT [5] was 214 min and the survival at 168 h [6] was 100%. The half-life [7] was 265 min.

With `Cc1nc2cc(Cl)ccn2c1C(=O)NCCOc1ccc(Br)cc1` the MIC [1] was 2.68 µg/mL (≈ 6.56 µM).

Compound `Cc1nc2ccc(F)cn2c1C(=O)NCCOc1ccc(Cl)cc1` has an MIC [1] of 3.84 µg/mL (≈ 11 µM).

`CCc1nc2ccc(Br)cn2c1C(=O)NCCOc1ccc(Br)cc1` showed an MIC [1] of 0.025 µg/mL (≈ 0.0535 µM) and a half-life [8] of 15.8 min.

With `CCc1nc2ccc(C)cn2c1C(=O)NCCOc1ccc(OC)cc1` the MIC [1] was 0.023 µg/mL (≈ 0.0651 µM) and the half-life [8] was 19.5 min.

With `CCCc1nc2ccc(Cl)cn2c1C(=O)NCCOc1ccc(Br)cc1` the MIC [1] was 0.054 µg/mL (≈ 0.124 µM).

With `Cc1ccc2nc(C)c(C(=O)NCCOc3ccncc3)n2c1` the MIC [1] was greater than 32 µg/mL.

`CCc1nc2ccc(Cl)cn2c1C(=O)NCCOc1ccc(OC)cc1` showed an MIC [1] of 0.056 µg/mL (≈ 0.15 µM).

With `CCc1nc2ccc(Br)cn2c1C(=O)NCCOc1ccc(N2CC3CCCCC3C2)cc1` (configuration not stated) the Activity [9] was “Toxic” and the MIC [1] was 0.0625 µg/mL (≈ 0.122 µM).

Work on `CO[C@H]1/C=C/O[C@@]2(C)Oc3c(C)c(O)c4c(O)c(c(/C=N/N5CCN(C)CC5)c(O)c4c3C2=O)NC(=O)/C(C)=C\C=C\[C@H](C)[C@H](O)[C@@H](C)[C@@H](O)[C@@H](C)[C@H](OC(C)=O)[C@@H]1C` [RIFAMPIN] yielded an MIC [1] of 0.05 µg/mL (≈ 0.0608 µM).

In the case of `CCCc1nc2ccc(F)cn2c1C(=O)NCCOc1ccc(Cl)cc1`, the MIC [1] is reported as 1.14 µg/mL (≈ 3.04 µM).

In the case of `CCc1nc2cc(Cl)ccn2c1C(=O)NCCOc1ccc(Cl)cc1`, the MIC [1] is reported as 5.86 µg/mL (≈ 15.5 µM).

`CCc1nc2ccc(Cl)cn2c1C(=O)NCCOc1ccc(N(C)C)cc1` showed a Tmax [2] of 15 min, an MIC [1] of 0.0625 µg/mL (≈ 0.162 µM) and an AUC(0-inf) [3] of 3340 ng·h/mL. For the same compound, the Cmax [4] was 2120 ng/mL, the MRT [5] was 98.4 min and the survival at 168 h [6] was 100%. It also gave a half-life [7] of 162 min.

Work on `CCc1nc2ccc(Cl)cn2c1C(=O)NCCOc1ccncc1` yielded an MIC [1] greater than 32 µg/mL.

`CCc1nc2ccc(Br)cn2c1C(=O)NCCOc1ccc(N2CCCCC2)cc1` gave a Tmax [2] of 15 min, an MIC [1] of 0.0625 µg/mL (≈ 0.133 µM) and an AUC(0-inf) [3] of 818 ng·h/mL. For the same compound, the Cmax [4] was 983 ng/mL, the MRT [5] was 169 min and the survival at 168 h [6] was 100%. The half-life [7] was 251 min.

`COc1ccc2nc(C)c(C(=O)NCCOc3ccc(N4CCC(C(F)(F)F)CC4)cc3)n2c1` gave a Tmax [2] of 19.8 min, an MIC [1] of 0.0625 µg/mL (≈ 0.131 µM) and an AUC(0-inf) [3] of 754 ng·h/mL. It also gave a Cmax [4] of 638 ng/mL, an MRT [5] of 64.2 min and a survival at 168 h [6] of 100%. The half-life [7] was 55 min.

For `Cc1nc2ccc([N+](=O)[O-])cn2c1C(=O)NCCOc1ccc(Br)cc1`, the MIC [1] was 1.28 µg/mL (≈ 3.05 µM).

For `CCc1nc2ccc(C)cn2c1C(=O)NCCOc1ccc(N2CC3CCCCC3C2)cc1` (configuration not stated), the MIC [1] was 0.0625 µg/mL (≈ 0.14 µM) and the survival at 168 h [6] was 0%.

Compound `Cc1ccc2nc(C3CC3)c(C(=O)NCCOc3ccc(Br)cc3)n2c1` has an MIC [1] of 0.052 µg/mL (≈ 0.126 µM).
